Experimental data published in ChEMBL document CHEMBL1914406, “Inhibitory effect of novel 5-O-acyl juglones on mammalian DNA polymerase activity, cancer cell growth and inflammatory response” (Bioorg Med Chem, 2011).
Active and inactive are the calls of the source. The calls are words filed in the database; no cut-off is given here.

system: RAW264.7; test: Cytotoxicity against mouse RAW264.7 cells at 5 uM; type: cell-based; conditions: raw264.7, 5 µM

**Q.** With `CCCCCCCC/C=C\CCCCCCCC(=O)O` [OLEIC ACID] as the compound, how does the Activity read?
**A.** Its Activity is “Non-toxic”.

**Q.** For `CCCCCC(=O)O` [HEXANOATE], which Activity is on record?
**A.** Its Activity is “Non-toxic”.

**Q.** With `CCCCCC(=O)Oc1cccc2c1C(=O)C=CC2=O` as the compound, how does the Activity read?
**A.** The Activity was “Non-toxic”.

organism: Bos taurus; test: Inhibition of calf DNA polymerase alpha using bovine deoxyribonuclease 1-treated DNA and dNTP as the DNA template-primer and nucleotide substrate at 10 uM after 60 mins; conditions: not given

**Q.** For `CCCCCCCC/C=C\CCCCCCCC(=O)O` [OLEIC ACID], which inhibition is on record?
**A.** Its inhibition is “inactive”.

**Q.** With `CCCCCC(=O)O` [HEXANOATE] as the compound, how does the inhibition read?
**A.** The inhibition was “inactive”.

**Q.** Which inhibition does the source give for `CCCCCC(=O)Oc1cccc2c1C(=O)C=CC2=O` here?
**A.** The inhibition was “Active”.

system: HCT-116; test: Cytotoxicity against human HCT116 cells by WST-1 assay; type: functional, cell-based; conditions: not given
In short: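 HCT116 colon carcinoma cells (ATCC) grown in McCoy's 5A with 10% FBS, penicillin and streptomycin, 37 °C, 5% CO2. Plated at 1 × 10⁴ cells/well together with compound, which was diluted from a 10 mM DMSO stock into medium (final 0.5% DMSO). Incubated 24 h. Viability read by WST-1, expressed relative to untreated cells.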

**Q.** With `CCCCCCCC/C=C\CCCCCCCC(=O)O` [OLEIC ACID] as the compound, how does the Activity read?
**A.** Its Activity is “inactive”.

**Q.** With `CCCCCC(=O)O` [HEXANOATE] as the compound, how does the Activity read?
**A.** Its Activity is “inactive”.

molecular target: T1, DNA polymerase kappa (Homo sapiens) (UniProt Q9UBT6); test: Inhibition of C-terminal His6-tagged human DNA polymerase kappa (amino acids 1 to 560) using bovine deoxyribonuclease 1-treated DNA and dNTP as the DNA template-primer and nucleotide substrate at 10 uM after 60 mins; conditions: not given
T1 sequence (whole entry): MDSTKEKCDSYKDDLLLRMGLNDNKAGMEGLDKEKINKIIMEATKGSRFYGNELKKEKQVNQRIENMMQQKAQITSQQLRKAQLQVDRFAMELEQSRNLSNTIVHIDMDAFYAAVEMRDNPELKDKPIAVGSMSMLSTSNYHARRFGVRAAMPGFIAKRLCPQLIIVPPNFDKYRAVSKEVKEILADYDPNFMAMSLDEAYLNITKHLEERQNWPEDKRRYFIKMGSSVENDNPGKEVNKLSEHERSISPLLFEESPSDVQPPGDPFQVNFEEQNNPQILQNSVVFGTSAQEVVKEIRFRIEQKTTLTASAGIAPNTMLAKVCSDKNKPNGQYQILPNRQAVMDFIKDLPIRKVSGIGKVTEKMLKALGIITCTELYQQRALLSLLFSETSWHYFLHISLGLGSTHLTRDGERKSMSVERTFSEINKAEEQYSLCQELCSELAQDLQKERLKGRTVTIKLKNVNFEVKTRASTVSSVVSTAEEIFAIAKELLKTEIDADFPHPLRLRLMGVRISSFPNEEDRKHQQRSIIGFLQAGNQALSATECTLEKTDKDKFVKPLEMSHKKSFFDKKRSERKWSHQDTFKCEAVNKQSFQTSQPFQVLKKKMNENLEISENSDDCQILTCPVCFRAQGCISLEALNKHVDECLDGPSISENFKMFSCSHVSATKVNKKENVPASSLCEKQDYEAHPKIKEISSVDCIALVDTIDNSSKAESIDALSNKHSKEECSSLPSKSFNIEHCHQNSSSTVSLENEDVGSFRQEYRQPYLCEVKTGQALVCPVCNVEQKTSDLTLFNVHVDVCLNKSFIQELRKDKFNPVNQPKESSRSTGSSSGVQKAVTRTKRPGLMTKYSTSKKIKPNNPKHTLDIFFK

**Q.** Which inhibition does the source give for `CCCCCCCC/C=C\CCCCCCCC(=O)O` [OLEIC ACID] here?
**A.** The inhibition was “inactive”.

**Q.** Which inhibition does the source give for `CCCCCC(=O)O` [HEXANOATE] here?
**A.** The inhibition was “inactive”.

**Q.** With `CCCCCC(=O)Oc1cccc2c1C(=O)C=CC2=O` as the compound, how does the inhibition read?
**A.** Its inhibition is “Active”.

system: Mus musculus; test: Antiinflammatory activity in mouse assessed as inhibition of TPA-induced mouse ear edema at 500 ug/ear administered 30 mins before TPA challenge measured after 7 hrs relative to untreated control; type: functional, organism-based; conditions: not given
In short: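 Compound (500 µg) applied to one mouse ear; 30 min later TPA (0.5 µg) applied to both ears. Edema scored after 7 h and expressed as percentage of edema. Mean ± SE, n = 6.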

**Q.** Which Activity does the source give for `CCCCCCCC/C=C\CCCCCCCC(=O)O` [OLEIC ACID] here?
**A.** The Activity was “inactive”.

**Q.** Which Activity does the source give for `CCCCCC(=O)O` [HEXANOATE] here?
**A.** The Activity was “inactive”.

**Q.** With `CCCCCC(=O)Oc1cccc2c1C(=O)C=CC2=O` as the compound, how does the Activity read?
**A.** Its Activity is “Active”.

molecular target: T2, DNA polymerase lambda (Homo sapiens) (UniProt Q9UGP5); test: Inhibition of recombinant His-tagged human DNA polymerase lambda using bovine deoxyribonuclease 1-treated DNA and dNTP as the DNA template-primer and nucleotide substrate at 10 uM after 60 mins; conditions: not given
T2 sequence (whole entry): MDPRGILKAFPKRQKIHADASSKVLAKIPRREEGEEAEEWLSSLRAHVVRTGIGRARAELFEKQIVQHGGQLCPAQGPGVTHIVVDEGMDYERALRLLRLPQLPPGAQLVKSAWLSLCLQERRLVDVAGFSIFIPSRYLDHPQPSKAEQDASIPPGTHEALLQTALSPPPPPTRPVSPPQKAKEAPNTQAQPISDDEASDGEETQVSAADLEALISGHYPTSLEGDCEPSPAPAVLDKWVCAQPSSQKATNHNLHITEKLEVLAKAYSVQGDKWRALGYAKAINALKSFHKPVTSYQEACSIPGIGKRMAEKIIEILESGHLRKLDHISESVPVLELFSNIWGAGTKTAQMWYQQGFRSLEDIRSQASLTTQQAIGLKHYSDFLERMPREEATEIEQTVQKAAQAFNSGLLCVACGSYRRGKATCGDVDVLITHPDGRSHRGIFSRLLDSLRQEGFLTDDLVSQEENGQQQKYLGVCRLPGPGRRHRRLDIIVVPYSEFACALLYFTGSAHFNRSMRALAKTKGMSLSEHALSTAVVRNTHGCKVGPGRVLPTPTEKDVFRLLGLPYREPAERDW

**Q.** With `CCCCCCCC/C=C\CCCCCCCC(=O)O` [OLEIC ACID] as the compound, how does the inhibition read?
**A.** The inhibition was “inactive”.

**Q.** Which inhibition does the source give for `CCCCCC(=O)O` [HEXANOATE] here?
**A.** Its inhibition is “inactive”.

**Q.** With `CCCCCC(=O)Oc1cccc2c1C(=O)C=CC2=O` as the compound, how does the inhibition read?
**A.** The inhibition was “Active”.

molecular target: T2, DNA polymerase lambda (Homo sapiens); test: Inhibition of recombinant His-tagged human DNA polymerase lambda using poly(dA)/oligo(dT)18 (A/T = 2/1) and dTTP as the DNA template-primer and nucleotide substrate at 10 uM after 60 mins; conditions: not given
In short: (§1)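 Compound in DMSO, sonicated 30 s. Premixed 0 °C, 10 min with enzyme (0.05 units) in 50 mM Tris-HCl pH 7.5, 1 mM DTT, 50% glycerol, 0.1 mM EDTA, then added to standard reaction mixture. Template-primers: poly(dA)/oligo(dT)18 (2/1) for pols, oligo(dT)18 for TdT, poly(rA)/oligo(dT)18 for HIV-1 RT, with [3H]dTTP. 60 min at 37 °C (Taq 74 °C). Activity relative to no-inhibitor control; mean ± SE of three experiments.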

**Q.** For `CCCCCCCC/C=C\CCCCCCCC(=O)O` [OLEIC ACID], which inhibition is on record?
**A.** The inhibition was “inactive”.

**Q.** For `CCCCCC(=O)O` [HEXANOATE], which inhibition is on record?
**A.** The inhibition was “inactive”.

**Q.** Which inhibition does the source give for `CCCCCC(=O)Oc1cccc2c1C(=O)C=CC2=O` here?
**A.** Its inhibition is “Active”.

organism: Homo sapiens; test: Inhibition of histidine-tagged human DNA polymerase gamma using bovine deoxyribonuclease 1-treated DNA and dNTP as the DNA template-primer and nucleotide substrate at 10 uM after 60 mins; conditions: not given

**Q.** Which inhibition does the source give for `CCCCCCCC/C=C\CCCCCCCC(=O)O` [OLEIC ACID] here?
**A.** The inhibition was “inactive”.

**Q.** For `CCCCCC(=O)O` [HEXANOATE], which inhibition is on record?
**A.** The inhibition was “inactive”.

**Q.** With `CCCCCC(=O)Oc1cccc2c1C(=O)C=CC2=O` as the compound, how does the inhibition read?
**A.** The inhibition was “Active”.

system: not listed separately; test: Cytotoxicity against mouse RAW264.7 cells; type: cell-based; conditions: read-out: LD50 (the source's name)

**Q.** With `CCCCCCCC/C=C\CCCCCCCC(=O)O` [OLEIC ACID] as the compound, how does the CC50 read?
**A.** The CC50 was > 10 µM.

**Q.** With `CCCCCC(=O)O` [HEXANOATE] as the compound, how does the CC50 read?
**A.** Its CC50 is > 10 µM.

**Q.** For `CCCCCC(=O)Oc1cccc2c1C(=O)C=CC2=O`, which CC50 is on record?
**A.** Its CC50 is > 10 µM.

molecular target: T1, DNA polymerase kappa (Homo sapiens); test: Inhibition of C-terminal His6-tagged human DNA polymerase kappa (amino acids 1 to 560) using poly(dA)/oligo(dT)18 (A/T = 2/1) and dTTP as the DNA template-primer and nucleotide substrate at 10 uM after 60 mins; conditions: not given

**Q.** Which inhibition does the source give for `CCCCCCCC/C=C\CCCCCCCC(=O)O` [OLEIC ACID] here?
**A.** The inhibition was “inactive”.

**Q.** Which inhibition does the source give for `CCCCCC(=O)O` [HEXANOATE] here?
**A.** The inhibition was “inactive”.

**Q.** With `CCCCCC(=O)Oc1cccc2c1C(=O)C=CC2=O` as the compound, how does the inhibition read?
**A.** The inhibition was “Active”.

system: RAW264.7; test: Antiinflammatory activity in mouse RAW264.7 cells assessed as inhibition of LPS-induced TNFalpha secretion at 5 uM treated 30 mins before LPS challenge measured after 24 hrs by ELISA; type: functional, cell-based; conditions: not given
In short: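 RAW264.7 cells in MEM with 4.5 g/L glucose, 10% FCS, 5 mM L-glutamine, at 37 °C in 5% CO2. Seeded at 5 × 10⁴ cells/well and grown 24 h. Compound (final 1 and 5 µM) given 30 min before 100 ng/mL LPS. After 24 h, TNF-α in the medium measured by ELISA, relative to the no-compound value (100%). Mean ± SE, n = 4.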

**Q.** With `CCCCCCCC/C=C\CCCCCCCC(=O)O` [OLEIC ACID] as the compound, how does the Activity read?
**A.** Its Activity is “inactive”.

**Q.** Which Activity does the source give for `CCCCCC(=O)O` [HEXANOATE] here?
**A.** The Activity was “inactive”.

system: Nucleic Acid; test: Binding affinity to DNA assessed as thermal transition of DNA relative to control; type: nucleic-acid assay; conditions: not given

**Q.** For `CCCCCC(=O)Oc1cccc2c1C(=O)C=CC2=O`, which Activity is on record?
**A.** The Activity was “inactive”.

organism: Homo sapiens; test: Inhibition of histidine-tagged human DNA polymerase gamma using poly(dA)/oligo(dT)18 (A/T = 2/1) and dTTP as the DNA template-primer and nucleotide substrate at 10 uM after 60 mins; conditions: not given; in short: as §1

**Q.** For `CCCCCCCC/C=C\CCCCCCCC(=O)O` [OLEIC ACID], which inhibition is on record?
**A.** Its inhibition is “inactive”.

**Q.** For `CCCCCC(=O)O` [HEXANOATE], which inhibition is on record?
**A.** Its inhibition is “inactive”.

**Q.** Which inhibition does the source give for `CCCCCC(=O)Oc1cccc2c1C(=O)C=CC2=O` here?
**A.** Its inhibition is “Active”.

organism: Bos taurus; test: Inhibition of calf DNA polymerase alpha using poly(dA)/oligo(dT)18 (A/T = 2/1) and dTTP as the DNA template-primer and nucleotide substrate at 10 uM after 60 mins; conditions: not given; in short: as §1

**Q.** Which inhibition does the source give for `CCCCCCCC/C=C\CCCCCCCC(=O)O` [OLEIC ACID] here?
**A.** Its inhibition is “inactive”.

**Q.** For `CCCCCC(=O)O` [HEXANOATE], which inhibition is on record?
**A.** The inhibition was “inactive”.

**Q.** For `CCCCCC(=O)Oc1cccc2c1C(=O)C=CC2=O`, which inhibition is on record?
**A.** Its inhibition is “Active”.
